Counter-ions that a name gives are not always drawn.
Assays:
Caco-2 cell monolayers [1] = assay: Bidirectional transepithelial transport across Caco-2 cell monolayers; type: in vitro ADME, human; conditions: for increase of the efflux (B–A): physiological pH 7.4/7.4
pKa / ionisation = type: physicochemical; conditions: at both pH 6.8 and 7.4
Caco-2 cell monolayers [2] = assay: Paracellular transport of [^3H]-mannitol across Caco-2 monolayers; type: in vitro ADME, human; conditions: apical to basolateral (A-B), over 3 hr
Procedure, shortened: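 Caco-2 TC7 cells (passages 40–55) seeded at 65,000 cells/cm2 on 0.4 µm polycarbonate Transwell inserts and used 20–21 days post-seeding. [3H]-mannitol (0.5 µCi/ml) serves as the paracellular marker for tight-junction integrity. Apical-to-basolateral permeability is followed over 3 hr, with basolateral samples taken at several times and counted by liquid scintillation.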

P-gp = assay: Bidirectional transepithelial transport across Caco-2 cell monolayers; type: in vitro ADME, human; conditions: human, Caco-2, pH 6.8, with cyclosporine A 10 µM, rhodamine 123 5 µM, pH 6.8/7.4, + cyclosporine A 10 µM
[3] = as above; type: in vitro ADME, human; conditions: human, rhodamine 123 5 µM, pH 6.8/7.4, control (no inhibitor)
[4] = 1 µM, pH 6.8/7.4, + 10 µM Cyclosporine A
[5] = 1 µM, pH 7.4/7.4, + 4 µM GF120918
[6] = 1 µM, pH 7.4/7.4, + 10 µM Cyclosporine A
[7] = 1 µM, pH 7.4/7.4, no inhibitor, control of GF120918 experiment (Table 2)
[8] = 10 µM, pH 6.8/7.4, + 10 µM Cyclosporine A
[9] = 10 µM, pH 6.8/7.4, no inhibitor
[10] = 10 µM, pH 7.4/7.4, + 10 µM Cyclosporine A
[11] = 10 µM, pH 7.4/7.4, no inhibitor
[12] = 50 µM, pH 6.8/7.4, + 10 µM Cyclosporine A
[13] = 50 µM, pH 6.8/7.4, no inhibitor
[14] = 50 µM, pH 7.4/7.4, + 10 µM Cyclosporine A
[15] = 50 µM, pH 7.4/7.4, no inhibitor
[16] = 100 µM, pH 6.8/7.4, + 10 µM Cyclosporine A
[17] = 100 µM, pH 6.8/7.4, no inhibitor
[18] = 100 µM, pH 7.4/7.4, + 10 µM Cyclosporine A
[19] = 100 µM, pH 7.4/7.4, no inhibitor
[20] = in the presence of cyclosporine A

SMILES: COc1cccc(C2(O)CCCCC2CN(C)C)c1 (single isomer, unassigned; (+)) [(+)-TMD, (+)-tramadol]
- Papp (A – B) (Caco-2 cell monolayers [1]; [4]): 15.6 ± 1.2 (cm/sec.) (10^−6)
- Papp (B – A) (Caco-2 cell monolayers [1]; [4]): 34.0 ± 0.7 (cm/sec.) (10^−6)
- Papp (A – B) (Caco-2 cell monolayers [1]; 1 µM, pH 6.8/7.4, no inhibitor): 14.1 ± 0.8 (cm/sec.) (10^−6)
- Papp (B – A) (Caco-2 cell monolayers [1]; 1 µM, pH 6.8/7.4, no inhibitor): 31.1 ± 0.8 (cm/sec.) (10^−6)
- Papp (A – B) (Caco-2 cell monolayers [1]; [5]): 45.8 ± 3.7 (cm/sec.) (10^−6)
- Papp (B – A) (Caco-2 cell monolayers [1]; [5]): 60.6 ± 2.1 (cm/sec.) (10^−6)
- Papp (A – B) (Caco-2 cell monolayers [1]; [6]): 26.2 ± 3.4 (cm/sec.) (10^−6)
- Papp (B – A) (Caco-2 cell monolayers [1]; [6]): 34.6 ± 0.8 (cm/sec.) (10^−6)
- Papp (A – B) (Caco-2 cell monolayers [1]; 1 µM, pH 7.4/7.4, no inhibitor): 28.1 ± 0.5 (cm/sec.) (10^−6)
- Papp (B – A) (Caco-2 cell monolayers [1]; 1 µM, pH 7.4/7.4, no inhibitor): 31.5 ± 1.3 (cm/sec.) (10^−6)
- Papp (A – B) (Caco-2 cell monolayers [1]; [7]): 42.6 ± 6.2 (cm/sec.) (10^−6)
- Papp (B – A) (Caco-2 cell monolayers [1]; [7]): 52.3 ± 2.9 (cm/sec.) (10^−6)
- Papp (A – B) (Caco-2 cell monolayers [1]; [8]): 9.6 ± 1.1 (cm/sec.) (10^−6)
- Papp (B – A) (Caco-2 cell monolayers [1]; [8]): 28.8 ± 0.6 (cm/sec.) (10^−6)
- Papp (A – B) (Caco-2 cell monolayers [1]; [9]): 11.0 ± 0.7 (cm/sec.) (10^−6)
- Papp (B – A) (Caco-2 cell monolayers [1]; [9]): 26.9 ± 0.5 (cm/sec.) (10^−6)
- Papp (A – B) (Caco-2 cell monolayers [1]; [10]): 30.2 ± 2.1 (cm/sec.) (10^−6)
- Papp (B – A) (Caco-2 cell monolayers [1]; [10]): 39.4 ± 0.8 (cm/sec.) (10^−6)
- Papp (A – B) (Caco-2 cell monolayers [1]; [11]): 33.5 ± 1.4 (cm/sec.) (10^−6)
- Papp (B – A) (Caco-2 cell monolayers [1]; [11]): 38.8 ± 1.6 (cm/sec.) (10^−6)
- Papp (A – B) (Caco-2 cell monolayers [1]; [12]): 9.3 ± 0.6 (cm/sec.) (10^−6)
- Papp (B – A) (Caco-2 cell monolayers [1]; [12]): 31.2 ± 0.7 (cm/sec.) (10^−6)
- Papp (A – B) (Caco-2 cell monolayers [1]; [13]): 10.3 ± 0.5 (cm/sec.) (10^−6)
- Papp (B – A) (Caco-2 cell monolayers [1]; [13]): 25.6 ± 2.3 (cm/sec.) (10^−6)
- Papp (A – B) (Caco-2 cell monolayers [1]; [14]): 49.9 ± 2.5 (cm/sec.) (10^−6)
- Papp (B – A) (Caco-2 cell monolayers [1]; [14]): 69.6 ± 0.7 (cm/sec.) (10^−6)
- Papp (A – B) (Caco-2 cell monolayers [1]; [15]): 52.5 ± 1.1 (cm/sec.) (10^−6)
- Papp (B – A) (Caco-2 cell monolayers [1]; [15]): 65.3 ± 1.0 (cm/sec.) (10^−6)
- Papp (A – B) (Caco-2 cell monolayers [1]; [16]): 21.7 ± 1.9 (cm/sec.) (10^−6)
- Papp (B – A) (Caco-2 cell monolayers [1]; [16]): 61.7 ± 2.0 (cm/sec.) (10^−6)
- Papp (A – B) (Caco-2 cell monolayers [1]; [17]): 22.6 ± 1.9 (cm/sec.) (10^−6)
- Papp (B – A) (Caco-2 cell monolayers [1]; [17]): 60.9 ± 1.3 (cm/sec.) (10^−6)
- Papp (A – B) (Caco-2 cell monolayers [1]; [18]): 39.1 ± 1.5 (cm/sec.) (10^−6)
- Papp (B – A) (Caco-2 cell monolayers [1]; [18]): 68.2 ± 0.9 (cm/sec.) (10^−6)
- Papp (A – B) (Caco-2 cell monolayers [1]; [19]): 41.7 ± 3.6 (cm/sec.) (10^−6)
- Papp (B – A) (Caco-2 cell monolayers [1]; [19]): 66.9 ± 0.4 (cm/sec.) (10^−6)
- increase of the efflux (B–A) (Caco-2 cell monolayers [1]; GF120918, 1 µM): 17%
- increase of the efflux (B–A) (Caco-2 cell monolayers [1]; [20]): up to 10%

SMILES: COc1cccc(C2(O)CCCCC2CN(C)C)c1 (single isomer, unassigned; (-)) [(−)-TMD, (−)-tramadol]
- Papp (A – B) (Caco-2 cell monolayers [1]; [4]): 18.7 ± 1.1 (cm/sec.) (10^−6)
- Papp (B – A) (Caco-2 cell monolayers [1]; [4]): 36.0 ± 0.3 (cm/sec.) (10^−6)
- Papp (A – B) (Caco-2 cell monolayers [1]; 1 µM, pH 6.8/7.4, no inhibitor): 16.7 ± 0.5 (cm/sec.) (10^−6)
- Papp (B – A) (Caco-2 cell monolayers [1]; 1 µM, pH 6.8/7.4, no inhibitor): 32.2 ± 0.5 (cm/sec.) (10^−6)
- Papp (A – B) (Caco-2 cell monolayers [1]; [5]): 44.8 ± 4.0 (cm/sec.) (10^−6)
- Papp (B – A) (Caco-2 cell monolayers [1]; [5]): 61.3 ± 2.8 (cm/sec.) (10^−6)
- Papp (A – B) (Caco-2 cell monolayers [1]; [6]): 29.2 ± 1.1 (cm/sec.) (10^−6)
- Papp (B – A) (Caco-2 cell monolayers [1]; [6]): 34.2 ± 0.8 (cm/sec.) (10^−6)
- Papp (A – B) (Caco-2 cell monolayers [1]; 1 µM, pH 7.4/7.4, no inhibitor): 31.0 ± 1.9 (cm/sec.) (10^−6)
- Papp (B – A) (Caco-2 cell monolayers [1]; 1 µM, pH 7.4/7.4, no inhibitor): 30.8 ± 1.8 (cm/sec.) (10^−6)
- Papp (A – B) (Caco-2 cell monolayers [1]; [7]): 43.8 ± 5.8 (cm/sec.) (10^−6)
- Papp (B – A) (Caco-2 cell monolayers [1]; [7]): 51.1 ± 1.9 (cm/sec.) (10^−6)
- Papp (A – B) (Caco-2 cell monolayers [1]; [8]): 10.2 ± 1.0 (cm/sec.) (10^−6)
- Papp (B – A) (Caco-2 cell monolayers [1]; [8]): 28.9 ± 0.5 (cm/sec.) (10^−6)
- Papp (A – B) (Caco-2 cell monolayers [1]; [9]): 11.0 ± 0.5 (cm/sec.) (10^−6)
- Papp (B – A) (Caco-2 cell monolayers [1]; [9]): 26.9 ± 0.5 (cm/sec.) (10^−6)
- Papp (A – B) (Caco-2 cell monolayers [1]; [10]): 29.9 ± 1.5 (cm/sec.) (10^−6)
- Papp (B – A) (Caco-2 cell monolayers [1]; [10]): 39.0 ± 0.6 (cm/sec.) (10^−6)
- Papp (A – B) (Caco-2 cell monolayers [1]; [11]): 33.5 ± 2.2 (cm/sec.) (10^−6)
- Papp (B – A) (Caco-2 cell monolayers [1]; [11]): 37.2 ± 0.4 (cm/sec.) (10^−6)
- Papp (A – B) (Caco-2 cell monolayers [1]; [12]): 9.4 ± 0.6 (cm/sec.) (10^−6)
- Papp (B – A) (Caco-2 cell monolayers [1]; [12]): 31.2 ± 0.8 (cm/sec.) (10^−6)
- Papp (A – B) (Caco-2 cell monolayers [1]; [13]): 10.3 ± 0.5 (cm/sec.) (10^−6)
- Papp (B – A) (Caco-2 cell monolayers [1]; [13]): 25.4 ± 2.3 (cm/sec.) (10^−6)
- Papp (A – B) (Caco-2 cell monolayers [1]; [14]): 50.9 ± 1.7 (cm/sec.) (10^−6)
- Papp (B – A) (Caco-2 cell monolayers [1]; [14]): 68.9 ± 0.4 (cm/sec.) (10^−6)
- Papp (A – B) (Caco-2 cell monolayers [1]; [15]): 52.9 ± 1.0 (cm/sec.) (10^−6)
- Papp (B – A) (Caco-2 cell monolayers [1]; [15]): 63.4 ± 3.8 (cm/sec.) (10^−6)
- Papp (A – B) (Caco-2 cell monolayers [1]; [16]): 21.7 ± 2.0 (cm/sec.) (10^−6)
- Papp (B – A) (Caco-2 cell monolayers [1]; [16]): 62.5 ± 2.0 (cm/sec.) (10^−6)
- Papp (A – B) (Caco-2 cell monolayers [1]; [17]): 22.4 ± 1.8 (cm/sec.) (10^−6)
- Papp (B – A) (Caco-2 cell monolayers [1]; [17]): 61.3 ± 1.0 (cm/sec.) (10^−6)
- Papp (A – B) (Caco-2 cell monolayers [1]; [18]): 37.3 ± 1.0 (cm/sec.) (10^−6)
- Papp (B – A) (Caco-2 cell monolayers [1]; [18]): 67.7 ± 1.5 (cm/sec.) (10^−6)
- Papp (A – B) (Caco-2 cell monolayers [1]; [19]): 41.1 ± 2.9 (cm/sec.) (10^−6)
- Papp (B – A) (Caco-2 cell monolayers [1]; [19]): 64.3 ± 3.4 (cm/sec.) (10^−6)
- increase of the efflux (B–A) (Caco-2 cell monolayers [1]; GF120918, 1 µM): 17%
- increase of the efflux (B–A) (Caco-2 cell monolayers [1]; [20]): up to 10%

SMILES: COc1cccc(C2(O)CCCCC2CN(C)C)c1 (centres unmarked) [TMD, Tramadol hydrochloride]
- ionised (protonated) form (pKa / ionisation): 100%

SMILES: OC[C@@H](O)[C@@H](O)[C@H](O)[C@H](O)CO [[^3H]-mannitol]
- transport rate (Caco-2 cell monolayers [2]): < 1 % per hr

SMILES: COC(=O)c1ccccc1-c1c2ccc(=N)cc-2oc2cc(N)ccc12 [rhodamine 123]
- Papp A→B at 3 h, 5 µM (P-gp; Papp(A–B)): 7.8 ± 0.3 ×10⁻⁶ cm/s
- Papp B→A at 3 hr, 5 µM (P-gp; Papp(B–A)): 1.2 ± 0.3 ×10⁻⁶ cm/s
- Papp A→B at 3 h, 5 µM ([3]; Caco-2, pH 6.8, Papp(A–B)): 4.8 ± 0.2 ×10⁻⁶ cm/s
- Papp B→A at 3 hr, 5 µM ([3]; Caco-2, pH 6.8, Papp(B–A)): 6.4 ± 0.7 ×10⁻⁶ cm/s
- decrease of secretory transport (Caco-2 cell monolayers [1]; in the presence of the P-gp inhibitor cyclosporine A): 80%
